Reference: ChEMBL document CHEMBL4651341, “The discovery of a novel series of compounds with single-dose efficacy against juvenile and adult Schistosoma species” (PLoS Negl Trop Dis, 2021)
pEC50: −log10 of the molar value. In brackets after ≈: the same amount, converted by molar mass.

How the values were obtained:
Schistosoma mansoni [1] = assay: Concentration required to kill 50% of 21 day old worms 5 days after drug treatment.; assay type: functional, organism-based; settings: Puerto Rican, 120 h
How it was run: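 Juvenile S. mansoni (Puerto Rican strain) were perfused from CD1 mice 3 weeks post-infection and washed. They were cultured 6–8 per well in 200 µL DMEM with 2 mM glutamine, penicillin/streptomycin and 10% FCS at 37 °C, 5% CO2. Viability of individual worms was scored on day 5 after dosing (120 h).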

[2] = Concentration required to kill 50% MRC-5 cells as detected by Alamar blue staining; assay type: toxicity, cell-based, MRC5; settings: homo sapiens, read-out: TC50 (the source's name)
Schistosoma mansoni [3] = assay: Concentration required to kill 50% of 42 day old worms 5 days after drug treatment.; assay type: functional, organism-based; settings: Puerto Rican, 120 h
How it was run: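 Adult S. mansoni were perfused from CD1 mice 6 weeks post-infection and washed. They were cultured 3 pairs per well in 1 mL DMEM with 2 mM glutamine, penicillin/streptomycin and 10% FCS […] at 37 °C, 5% CO2. Viability of individual worms was scored on day 5 (120 h).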

[4] = Solubility at 25 degC of compound (diluted from DMSO) in PBS at pH 7.4 determined after 24h (1h sonication, 22h shaking, 1h sonication) by LCMS/MS; assay type: physicochemical
[5] = Concentration required to kill 50% HepG2 cells as detected by MTT staining; assay type: toxicity, cell-based; settings: homo sapiens, read-out: TC50 (the source's name)
[6] = Mean half-life in Swiss albino male mice at 1 mg/kg per compound (administered iv in a mixture of 5 compounds to 3 mice) assessed by LCMS/MS.; assay type: ADME, organism-based; settings: mouse, in vivo
How it was run: (§1)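 Male Swiss albino mice (~30 g), 3 per experiment, mostly dosed as mixtures of 5 compounds iv via the lateral tail vein. Vehicle: 10% DMSO/90% 50 mM Na2HPO4 with 0.5% Tween-80. Plasma stored at −20 °C and quantified by LC-MS after acetonitrile precipitation.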

[7] = Partition coefficient of compound between n-octanol and PBS (pH7.4); assay type: physicochemical; settings: octanol/water, pH 7.4
How it was run: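 Shake-flask method using octanol and PBS pH 7.4, each pre-saturated with the other. Compound was shaken 2 h at 850 rpm, 25 °C, then the phases were separated by centrifugation and both layers diluted and analysed by LC-MS/MS. LogD = log(octanol AUC × relative dilution / buffer AUC).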

[8] = Mean plasma concentration at 4h in Swiss albino male mice at […] per compound (administered orally in a mixture of 5 compounds to 3 mice) assessed by LCMS/MS.; assay type: ADME, organism-based; settings: mouse, po
[9] = Percentage of parent compound remaining after incubation for 30 minutes with cyropreserved mouse hepatocytes at a concentration of 1uM compound and […], determined by LCMS; assay type: ADME, tissue-based, Hepatocyte; settings: cryopreserved mouse hepatocytes, read-out: Stability
How it was run: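 Compound was incubated at 1 µM final (2 µM working solution mixed 1:1 with hepatocyte suspension) in supplemented KHB pH 7.4. Conditions: 37 °C, 5% CO2, gentle mixing, duplicates. Reaction quenched with ice-cold acetonitrile containing standard; analysed by LC-MS/MS. % remaining = AUC at t / AUC at T0.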

[10] = Mean AUC inf in Swiss albino male mice at 1 mg/kg per compound (administered iv in a mixture of 5 compounds to 3 mice) assessed by LCMS/MS.; assay type: ADME, organism-based; settings: male, Swiss albino, mouse, in vivo
How it was run: (§2)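 Male Swiss albino mice (~30 g), 3 per experiment, mostly dosed as mixtures of 5 compounds iv via the lateral tail vein. Vehicle: 10% DMSO/90% 50 mM Na2HPO4 with 0.5% Tween-80. Blood sampled at 5, 15, 30 min and 1, 2, 4, 8, 24 h. Plasma stored at −20 °C and quantified by LC-MS after acetonitrile precipitation.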

[11] = Mean plasma concentration at 24h in Swiss albino male mice at […] per compound (administered orally in a mixture of 5 compounds to 3 mice) assessed by LCMS/MS.; assay type: ADME, organism-based; settings: mouse, po
[12] = Mean oral bioavailability in Swiss albino male mice at […] per compound (administered in a mixture of 5 compounds to 3 mice) assessed by LCMS/MS.; further: dose 2.5 mg/kg; assay type: ADME, organism-based; settings: male, Swiss albino, mouse, in vivo, read-out: Bioavailability
[13] = Mean time to peak plasma concentration in Swiss albino male mice at […] per compound (administered orally in a mixture of 5 compounds to 3 mice) assessed by LCMS/MS.; assay type: ADME, organism-based; settings: mouse, po
[14] = Plasma protein binding determined at 10uM by LC-MS/MS.; assay type: ADME, cell-free; settings: mouse
How it was run: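 Equilibrium dialysis of plasma spiked at 10 µM (0.1% DMSO) against PBS pH 7.4, 6 h at 37 °C, duplicates. Both chambers analysed by LC-MS/MS after acetonitrile precipitation. % free = buffer/plasma area ratio; recovery also calculated.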

[15] = Mean observed clearance in Swiss albino male mice at 1 mg/kg per compound (administered iv in a mixture of 5 compounds to 3 mice) assessed by LCMS/MS.; assay type: ADME, organism-based; settings: male, Swiss albino, mouse, in vivo, read-out: Clearance (converted); how it was run: as §2
[16] = Mean volume of distribution at steady state in Swiss albino male mice at 1 mg/kg per compound (administered iv in a mixture of 5 compounds to 3 mice) assessed by LCMS/MS.; assay type: ADME, organism-based; settings: mouse, in vivo, read-out: Volume; how it was run: as §1

| Compound | pEC50 (Schistosoma mansoni [1]) | CC50 [2] [µM] | pEC50 (Schistosoma mansoni [3]) | solubility kinetic at 24 h [4] [µM] | CC50 [5] [µM] | half-life [6] [min] | Lipophilicity [7] | concentration at 4 h [8] [ng/mL] | remaining at 0.5 h, 1 µM [9] [%] | AUC(0-inf) [10] [ng·h/mL] | concentration at 24 h [11] [ng/mL] | bioavailability [12] [%] | Tmax [13] [min] | Binding [14] [%] | clearance [15] [mL/min/kg] | Vd [16] [L/kg] |
| --- | --- | --- | --- | --- | --- | --- | --- | --- | --- | --- | --- | --- | --- | --- | --- | --- |
| CCOc1cccc(-c2cn3c(-c4ccc(OC)cc4)cnc3cn2)c1 | 4.96 | 37.7 | 4.92 | – | – | – | – | – | – | – | – | – | – | – | – | – |
| Cc1nc2cnc(-c3cccc(C(C)C)c3)cn2c1-c1ccc(O)cc1 | > 6.38 | > 50 | > 6.37 | 1.19 (≈ 0.409 µg/mL) | > 11.5 | – | – | – | – | – | – | – | – | – | – | – |
| CC(C)Oc1cccc(-c2cn3c(-c4cnn(Cc5ccccc5)c4)cnc3cn2)c1 | < 4.60 | 39.4 | < 4.60 | – | – | – | – | – | – | – | – | – | – | – | – | – |
| CC(C)c1cccc(-c2cn3c(-c4ccc(O)c(F)c4)cnc3cn2)c1 | 5.88 | > 50 | 6.08 | – | > 30 | – | – | – | – | – | – | – | – | – | – | – |
| Cc1nc2cnc(-c3cccc(C(F)(F)F)c3)cn2c1-c1c(F)cc(O)cc1F | 6.76 | – | – | 1.73 (≈ 0.701 µg/mL) | 8.4 | 27.5 | 3.81 = | 2.67 | 42.3 | 99.6 | 0.1 | 4 | 15 | 99.88 | 86 | 1.8 |
| COc1ccc(-c2cnc3cnc(-c4cccc(OC(C)C)c4)cn23)cc1OC | 5.02 | 28.7 | 5.25 | – | – | – | – | – | – | – | – | – | – | – | – | – |
| Oc1ccc(-c2cnn3ccc(-c4cccc(C(F)(F)F)c4)cc23)c(F)c1 | 5.58 | – | – | 1.42 (≈ 0.529 µg/mL) | – | 25 | 4.27 = | 0.1 | 50.9 | 52.7 | 0.1 | 0 | 15 | 100 | 158 | 2.85 |
| CC(C)Oc1cccc(-c2cn3c(-c4ccc5[nH]ncc5c4)cnc3cn2)c1 | 5.12 | 22.2 | 5.14 | – | – | – | – | – | – | – | – | – | – | – | – | – |
| CC(C)c1cccc(-c2cn3c(-c4ccc(O)cc4F)cnc3cn2)c1 | 6.20 | 11.1 | 6.58 | 1.23 (≈ 0.427 µg/mL) | > 11.1 | – | – | – | – | – | – | – | – | – | – | – |
| CCc1nc2cnc(-c3cccc(C(F)(F)F)c3)cn2c1-c1ccc(OC)c(O)c1 | 7.08 | > 50 | > 6.88 | 0.672 (≈ 0.278 µg/mL) | > 30 | – | 3.97 = | – | – | – | – | – | – | – | – | – |
| CCc1cccc(-c2cn3c(-c4ccc(OC)c(OC)c4)cnc3cn2)c1 | 5.55 | 29.9 | 5.97 | – | – | – | – | – | – | – | – | – | – | – | – | – |
| COc1cc(-c2cnc3cnc(-c4cccc(C(C)C)c4)cn23)ccc1O | 5.79 | > 50 | 5.85 | – | 26 | – | 4.75 = | – | – | – | – | – | – | – | – | – |
| COc1ccc(-c2cnc3cnc(-c4cccc(OC)c4)cn23)cc1 | 4.90 | > 49.9 | 5.17 | – | – | – | – | – | – | – | – | – | – | – | – | – |
| Oc1ccc(-c2cnc3ccc(-c4cccc(C(F)(F)F)c4)nn23)c(F)c1 | < 4.60 | > 50 | < 4.60 | – | – | – | – | – | – | – | – | – | – | – | – | – |
| COc1ccc(-c2nnc3ccc(-c4cccc(C(C)C)c4)cn23)cc1 | 4.62 | 40.8 | – | – | – | – | 4.71 = | – | – | – | – | – | – | – | – | – |
| CC(C)c1nc2cnc(-c3cccc(C(F)(F)F)c3)cn2c1-c1ccc(OP(=O)(O)O)cc1F | 6.90 | – | > 7.31 | 204 (≈ 101 µg/mL) | 9.2 | 31.7 | 0.075 = | 5.46 | 39.6 | 131 | 0.1 | 5.44 | 15 | 96.805 | 69 | 1.26 |
| COc1ccc(-c2cnc3cnc(-c4cccc(C(C)C)c4)cn23)cc1 | 5.61 | 9.04 | 5.73 | – | – | – | 5.36 = | – | – | – | – | – | – | – | – | – |
| COc1ccc(-c2c(C)nn3cnc(-c4cccc(C(F)(F)F)c4)cc23)cc1O | 6.11 | – | – | 29.8 (≈ 11.9 µg/mL) | – | 14.4 | 3.73 = | 0.1 | 45.1 | 43.2 | 0.1 | – | – | 99.935 | 195 | 3.18 |
| Cc1nc2cnc(-c3cccc(C(F)(F)F)c3)cn2c1-c1ccc(O)cc1F | > 6.21 | 18.7 | 6.54 | 3.49 (≈ 1.35 µg/mL) | – | – | – | – | 31.5 | – | – | – | – | – | – | – |
| COc1ccc(-c2cnc3cnc(-c4cccc(Cl)c4)cn23)cc1 | 4.88 | > 50 | 4.91 | – | – | – | – | – | – | – | – | – | – | – | – | – |
| COc1ccc(-c2cnc3ccc(-c4cccc(C(C)C)c4)nn23)cc1O | 5.08 | 11.3 | 5.25 | – | 9.24 | – | – | – | – | – | – | – | – | – | – | – |
| CC(C)Oc1cccc(-c2cn3c(-c4ccnc(C(F)(F)F)c4)cnc3cn2)c1 | < 4.60 | > 49.2 | < 4.60 | – | – | – | – | – | – | – | – | – | – | – | – | – |
| COc1ccc(-c2cnc3cnc(-c4cccc(OC(C)C)c4)cn23)c(OC)c1 | 4.90 | > 48.9 | 4.90 | – | – | – | – | – | – | – | – | – | – | – | – | – |
| COc1ccc(-c2c(C(C)C)nc3cnc(-c4cccc(C(F)(F)F)c4)cn23)cc1OP(=O)(O)O | 6.62 | – | – | 209 (≈ 106 µg/mL) | 19.2 | 22.6 | 0.09 = | 0.1 | 51.1 | 25 | 0.1 | – | – | 96.79 | 345 | 4.06 |
